Source: publication PMC8520753 (CPT: Pharmacometrics & Systems Pharmacology, 2021)
Entries after “also recorded” stand apart in the source; their conditions may differ. Read-outs that look alike come from different tables or passages of the source.

Key:
[1] = Refined pediatric population pharmacokinetic; type: in vivo, children (pediatric patients); conditions: for Relative oral bioavailability: set to 100% for 0.12 mg/kg
Procedure, shortened: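 Children from birth to <18 y (VTE and post-Fontan) received oral bodyweight-adjusted rivaroxaban at 0.4 mg–20 mg, as single or multiple o.d./b.i.d./t.i.d. doses of tablet, oral suspension or granules. Plasma concentrations were fitted by PopPK with an 82.48 kg adult reference weight. Age, dose/kg on F1, formulation on ka, renal function and Fontan were screened graphically, then against random-effect estimates.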

CYP3A7 = CYP3A7 (Homo sapiens, UniProt P24462); assay: In vitro analyses of CYP3A7 contribution; type: in vitro ADME; conditions: historic and recently repeated in vitro analyses, unpublished, data on file
CYP3A7, sequence (P24462 whole entry): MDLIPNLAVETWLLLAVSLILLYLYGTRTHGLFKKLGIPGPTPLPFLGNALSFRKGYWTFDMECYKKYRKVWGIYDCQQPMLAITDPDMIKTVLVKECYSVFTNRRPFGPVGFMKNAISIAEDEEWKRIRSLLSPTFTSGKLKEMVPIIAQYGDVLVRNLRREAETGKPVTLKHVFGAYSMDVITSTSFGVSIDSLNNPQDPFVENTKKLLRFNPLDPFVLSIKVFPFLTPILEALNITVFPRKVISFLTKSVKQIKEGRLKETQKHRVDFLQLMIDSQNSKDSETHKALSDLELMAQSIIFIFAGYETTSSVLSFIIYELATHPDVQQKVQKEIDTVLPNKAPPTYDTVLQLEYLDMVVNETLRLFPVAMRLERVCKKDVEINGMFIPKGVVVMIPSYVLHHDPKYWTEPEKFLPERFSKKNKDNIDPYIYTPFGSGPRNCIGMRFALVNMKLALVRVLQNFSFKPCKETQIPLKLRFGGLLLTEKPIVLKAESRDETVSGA

[2] = subject with a bodyweight of 70 kg; cited from earlier work
[3] = integrated PopPK model in adults; cited from earlier work
[4] = cited from earlier work
[5] = cited from earlier work; remark: listed apart in the source
[6] = PopPK fixed effect, children, reference BW 82.48 kg

Q: For O=C(NC[C@H]1CN(c2ccc(N3CCOCC3=O)cc2)C(=O)O1)c1ccc(Cl)s1 [rivaroxaban], which “ka, tablet, granules for oral suspension and diluted ready-to-use oral suspension” value [1] is on record?
A: The value was 0.799 h⁻¹.

Q: And the “ka, undiluted ready-to-use oral suspension” value [1]?
A: The value was 0.226 h⁻¹.

Q: And the “ka for tablets, granules and diluted suspension” value ([1]; PopPK fixed effect, children)?
A: Its value is 0.799 h⁻¹.

Q: What about the “ka for undiluted suspension” value ([1]; PopPK fixed effect, children) of the same compound?
A: Its value is 0.226 h⁻¹.

Q: And the “CL for subject with BW of 82.48 kg” value [1, 6]?
A: The value was 8.02 L/h.

Q: And the “Q for subjects with BW of 82.48 kg” value [1, 6]?
A: Its value is 2.50 L/h.

Q: And the “Vc for subject with BW of 82.48 kg” value [1, 6]?
A: The value was 53.2 L.

Q: And the “Vp for subject with BW of 82.48 kg” value [1, 6]?
A: Its value is 59.1 L.

Q: What about the “Exponent to scale Vc and Vp on BW” value ([1]; allometric exponent, assumed identical for Vc and Vp) of the same compound?
A: Its value is 0.821.

Q: And the “Exponent to scale Q on BW” value ([1]; allometric exponent, children)?
A: The value was 0.761.

Q: And the Relative oral bioavailability ([1]; at 0.30 mg/kg)?
A: Its Relative oral bioavailability is 79.1%.

Q: And the Relative oral bioavailability ([1]; at 0.50 mg/kg)?
A: The Relative oral bioavailability was 68.1%.

Q: What about the “Effect of bodyweight on CL, Q, Vc and Vp” value ([1]; covariate analysis) of the same compound?
A: Its value is “significant effect”.

Q: And the “Effect of age on CL or F1” value ([1]; covariate analysis, age 0 to 18 years)?
A: Its value is “No effect”.

Q: What about the “Influence of renal function on PK” value ([1]; covariate analysis, four approaches, eGFR 43.8 to 456 ml/min/1.73 m^2) of the same compound?
A: Its value is “None of the four methods to test for an influence of renal function led to a significant improvement; also recorded: None of the four tested methods could improve the model fit”.

Q: What about the “Effect of comedication (weak or moderate CYP3A4 inhibitors, CYP3A4 inducers) on CL or F1” value ([1]; exploratory evaluation) of the same compound?
A: Its value is “no significant effect”.

Q: What about the clearance ([1]; human, plasma, oral) of the same compound?
A: Its clearance is 134 mL/min.

Q: What about the “ωCL2 (exponential), interindividual variability” value ([1]; random effect on CL) of the same compound?
A: Its value is 0.0705.

Q: What about the “ωF12 (exponential), interindividual variability” value ([1]; random effect on F1) of the same compound?
A: Its value is 0.0612.

Q: What about the “Population variation of CL (interindividual variability)” value ([1]; sqrt{exp(ω^2)-1}*100) of the same compound?
A: The value was 27.0%.

Q: And the “Population variation of F1 (interindividual variability)” value ([1]; sqrt{exp(ω^2)-1}*100)?
A: The value was 25.1%.

Q: And the “Dose-dependency of relative oral bioavailability” value ([1]; ~0.1 to 0.5 mg/kg single doses)?
A: Its value is “decrease with increasing dose per bodyweight”.

Q: What about the “Contribution of CYP3A7 to the high clearance below 2 years” value (CYP3A7) of the same compound?
A: The value was “could also be excluded”.

Q: And the Total plasma clearance [2]?
A: Its Total plasma clearance is 7.26 L/h.

Q: And the Total plasma clearance [3]?
A: Its Total plasma clearance is 6.58 L/h.

Q: What about the “Share of elimination by CYP3A, glomerular filtration and tubular secretion” value ([4]; adult mass balance data) of the same compound?
A: The value was ~ 54%.

Q: And the “Excreted unchanged via feces” value ([4]; adult mass balance)?
A: Its value is 7%.

Q: And the “Share of elimination by CYP2J2” value ([4]; adult mass balance)?
A: The value was 14%.

Q: What about the “Share of elimination by CYP-independent hydrolysis” value ([4]; adult mass balance) of the same compound?
A: The value was 14%.

Q: And the “Unaccounted in the mass balance study” value ([4]; adult mass balance)?
A: The value was 11%.

Q: What about the “Biopharmaceutics Classification System class” value [5] of the same compound?
A: Its value is “class 2”.
